Measurements taken from ChEMBL document CHEMBL4138145, “Cyclic Cystine-Bridged Peptides from the Marine Sponge Clathria basilana Induce Apoptosis in Tumor Cells and Depolarize the Bacterial Cytoplasmic Membrane” (J Nat Prod, 2017).
Activity calls are given as the source filed them. The rule behind the calls is not given here. Where a SMILES comes first, the peptide text is derived from it. Bridges are numbered along the chain shown (N, C = ends). [ ]: non-standard residue; d: D form. The star is where a group is joined. Ileψ(thiazoline)Cys = CC[C@H](C)[C@H](N)C1=N[C@H](C(=O)*)CS1; pGlu = O=C1CC[C@@H](C(=O)O)N1; dOrn = NCCC[C@@H](N)C(=O)O; X2 = C(=C\c1ccccc1)/N*; X4 = C(=C/c1ccccc1)/N*

Assays:
Acinetobacter baumannii = assay: Antimicrobial activity against Acinetobacter baumannii isolate 09987 after 16 to 20 hrs by broth micro dilution method; assay type: functional, organism-based
Procedure, shortened: (§1)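 Broth microdilution per CLSI in cation-adjusted Mueller-Hinton broth. Inoculum made by direct colony suspension, 5 × 10^5 CFU/mL final, added to serial 2-fold compound dilutions. Plates kept 16–20 h at 37 °C in ambient air. MIC is the lowest concentration with no visible growth. Strains are ATCC CLSI quality-control strains; A. baumannii 09987 is a Bonn clinical isolate.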

A2780 = assay: Cytotoxicity against human A2780 cells assessed as reduction in cell viability up to 10 uM after 72 hrs by MTT assay; assay type: functional, cell-based
Procedure, shortened: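 A2780 ovarian carcinoma cells were grown in RPMI-1640 with 10% FBS, penicillin and streptomycin, about 9000 cells/well, preincubated overnight. Increasing compound concentrations were applied for 72 h, then MTT was added. Absorbance read at 544 nm minus the 690 nm reference.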

Klebsiella pneumoniae = assay: Antimicrobial activity against Klebsiella pneumoniae after 16 to 20 hrs by broth micro dilution method; assay type: functional, organism-based; procedure, shortened: as §1
Escherichia coli = assay: Antimicrobial activity against Escherichia coli after 16 to 20 hrs by broth micro dilution method; assay type: functional, organism-based; procedure, shortened: as §1
NOMO-1 = assay: Cytotoxicity against human NOMO1 cells assessed as reduction in cell viability up to 10 uM after 24 hrs by MTT assay; assay type: functional, cell-based
Procedure, shortened: (§2)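 Suspension cells at 5 × 10^5 cells/mL, exposed 24 h to varying compound concentrations; 0.1% v/v DMSO as negative control. MTT added to 1 mg/mL final for 60 min, cells pelleted, formazan extracted in DMSO for 25 min at rt, A570 read with 650 nm reference. Viability relative to DMSO set at 100%; IC50 from fitted curves.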

Ramos = assay: Cytotoxicity against human Ramos cells assessed as reduction in cell viability up to 10 uM after 24 hrs by MTT assay; assay type: functional, cell-based; procedure, shortened: as §2
HL-60 = assay: Cytotoxicity against human HL60 cells assessed as reduction in cell viability up to 10 uM after 24 hrs by MTT assay; assay type: functional, cell-based; procedure, shortened: as §2
Pseudomonas aeruginosa = assay: Antimicrobial activity against Pseudomonas aeruginosa after 16 to 20 hrs by broth micro dilution method; assay type: functional, organism-based; procedure, shortened: as §1
[1] = test system: Mycobacterium tuberculosis; assay: Antimicrobial activity against Mycobacterium tuberculosis H37Rv up to 100 uM after 5 days by resazurin dye based assay; assay type: functional, organism-based
Procedure, shortened: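 M. tuberculosis H37Rv was grown aerobically at 37 °C in Middlebrook 7H9 with ADS enrichment, 0.5% glycerol and 0.05% tyloxapol, then precultured to log phase (OD600 0.5−1). Cells were seeded at 1 × 10^5 per well on 2-fold dilutions over 100−0.78 μM and held 5 days at 37 °C. Resazurin was added for 16 h at ambient temperature, then cells were formalin-fixed and fluorescence read (ex 540, em 590 nm). Growth is relative to rifampicin (0%) and DMSO (100%).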

Homo sapiens = species on record: Homo sapiens; assay: Cytotoxicity against human Jurkat 16 cells assessed as reduction in cell viability up to 10 uM after 24 hrs by MTT assay; assay type: functional, cell-based; procedure, shortened: as §2
Klebsiella aerogenes = assay: Antimicrobial activity against Enterobacter aerogenes after 16 to 20 hrs by broth micro dilution method; assay type: functional, organism-based; procedure, shortened: as §1
Bacillus subtilis [2] = assay: Induction of translation arrest in Bacillus subtilis isolate 1S34 assessed as increase in bmrC promoter activity at 30 ug after 14 to 18 hrs by beta-galactosidase reporter gene assay; assay type: functional, organism-based
Procedure, shortened: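 The bmrC promoter reporter in B. subtilis 1S34 was embedded at 3 × 10^7 CFU/mL in Belitzky minimal medium soft agar containing X-Gal (150 μg/mL). Test compounds were spotted, with reference antibiotic discs as positive controls. Plates were incubated at 37 °C and read for promoter-driven β-galactosidase induction.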

Bacillus subtilis [3] = assay: Induction of DNA damage in Bacillus subtilis isolate 1S34 assessed as increase in yorB promoter activity at 30 ug after 14 to 18 hrs by beta-galactosidase reporter gene assay; assay type: functional, organism-based
Procedure, shortened: (§3)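 B. subtilis 1S34 β-galactosidase promoter reporters were grown in LB with spectinomycin (50 μg/mL) to stationary phase. Cells were set at 3 × 10^7 CFU/mL in LB soft agar (0.7%) containing X-Gal (150 μg/mL). Test compounds were spotted on the plates, with reference antibiotic discs as positive controls. Plates were incubated 14−18 h at 30 °C and read for promoter induction (blue colour).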

Bacillus subtilis [4] = assay: Induction of cell envelope stress in Bacillus subtilis isolate 1S34 assessed as increase in ypuA promoter activity at 30 ug after 14 to 18 hrs by beta-galactosidase reporter gene assay; assay type: functional, organism-based; procedure, shortened: as §3
Bacillus subtilis [5] = assay: Induction of cell envelope stress in Bacillus subtilis isolate 1S34 assessed as increase in liaI promoter activity at 30 ug after 14 to 18 hrs by beta-galactosidase reporter gene assay; assay type: functional, organism-based; procedure, shortened: as §3
Bacillus subtilis [6] = assay: Induction of RNA damage in Bacillus subtilis isolate 1S34 assessed as increase in helD promoter activity at 30 ug after 14 to 18 hrs by beta-galactosidase reporter gene assay; assay type: functional, organism-based; procedure, shortened: as §3
Bacillus subtilis [7] = assay: Induction of DNA damage in Bacillus subtilis isolate 1S34 assessed as increase in yorB promoter activity at 10 ug after 14 to 18 hrs by beta-galactosidase reporter gene assay; assay type: functional, organism-based
Procedure, shortened: (§4)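 Agar-based β-galactosidase promoter-reporter assay. B. subtilis 1S34 grown to stationary phase in LB with spectinomycin 50 μg/mL, then set at 3 × 10^7 CFU/mL in LB soft agar (0.7%) containing X-Gal 150 μg/mL. Test compounds spotted at 20 nmol; reference antibiotics given on paper discs (5–30 μg). Plates read for promoter induction after 14–18 h at 30 °C.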

Bacillus subtilis [8] = assay: Induction of cell envelope stress in Bacillus subtilis isolate 1S34 assessed as increase in liaI promoter activity at 10 ug after 14 to 18 hrs by beta-galactosidase reporter gene assay; assay type: functional, organism-based; procedure, shortened: as §4
Bacillus subtilis [9] = assay: Induction of RNA damage in Bacillus subtilis isolate 1S34 assessed as increase in helD promoter activity at 10 ug after 14 to 18 hrs by beta-galactosidase reporter gene assay; assay type: functional, organism-based; procedure, shortened: as §4
Bacillus subtilis [10] = assay: Induction of translation arrest in Bacillus subtilis isolate 1S34 assessed as increase in bmrC promoter activity at 10 ug after 14 to 18 hrs by beta-galactosidase reporter gene assay; assay type: functional, organism-based
Bacillus subtilis [11] = assay: Induction of cell envelope stress in Bacillus subtilis isolate 1S34 assessed as increase in ypuA promoter activity at 10 ug after 14 to 18 hrs by beta-galactosidase reporter gene assay; assay type: functional, organism-based; procedure, shortened: as §4
Bacillus subtilis [12] = assay: Induction of RNA damage in Bacillus subtilis isolate 1S34 assessed as increase in helD promoter activity at 5 ug after 14 to 18 hrs by beta-galactosidase reporter gene assay; assay type: functional, organism-based; procedure, shortened: as §4
Bacillus subtilis [13] = assay: Induction of cell envelope stress in Bacillus subtilis isolate 1S34 assessed as increase in liaI promoter activity at 5 ug after 14 to 18 hrs by beta-galactosidase reporter gene assay; assay type: functional, organism-based; procedure, shortened: as §4
Bacillus subtilis [14] = assay: Induction of translation arrest in Bacillus subtilis isolate 1S34 assessed as increase in bmrC promoter activity at 5 ug after 14 to 18 hrs by beta-galactosidase reporter gene assay; assay type: functional, organism-based
Bacillus subtilis [15] = assay: Induction of DNA damage in Bacillus subtilis isolate 1S34 assessed as increase in yorB promoter activity at 5 ug after 14 to 18 hrs by beta-galactosidase reporter gene assay; assay type: functional, organism-based; procedure, shortened: as §4
Bacillus subtilis [16] = assay: Induction of cell envelope stress in Bacillus subtilis isolate 1S34 assessed as increase in ypuA promoter activity at 5 ug after 14 to 18 hrs by beta-galactosidase reporter gene assay; assay type: functional, organism-based; procedure, shortened: as §4

| Compound | Activity (Acinetobacter baumannii) | Activity (A2780) | Activity (Klebsiella pneumoniae) | Activity (Escherichia coli) | Activity (NOMO-1) | Activity (Ramos) | Activity (HL-60) | Activity (Pseudomonas aeruginosa) | Activity [1] | Activity (Homo sapiens) | Activity (Klebsiella aerogenes) | also measured |
| --- | --- | --- | --- | --- | --- | --- | --- | --- | --- | --- | --- | --- |
| CC(C)[C@H](N)C(=O)N/C=C/c1ccccc1 | inactive | inactive | inactive | inactive | inactive | inactive | inactive | inactive | inactive | inactive | inactive | – |
| CN[C@H](CC(C)C)C(=O)N[C@H]1C(=O)N[C@@H](CC(N)=O)C(=O)N[C@H]2C(=O)N[C@H]3C(=O)N[C@H](C(=O)N[C@H](C(=O)O)c4cc(O)cc(O)c4-c4cc3ccc4O)[C@H](O)c3ccc(c(Cl)c3)Oc3cc2cc(c3O[C@@H]2O[C@H](CO)[C@@H](O)[C@H](O)[C@H]2O[C@H]2C[C@](C)(N)[C@H](O)[C@H](C)O2)Oc2ccc(cc2Cl)[C@H]1O | – | – | – | – | – | – | – | – | – | – | – | Activity (Bacillus subtilis [2]): Active; Activity (Bacillus subtilis [3]): Active; Activity (Bacillus subtilis [4]): Active; Activity (Bacillus subtilis [5]): Active; Activity (Bacillus subtilis [6]): Active |
| CO[C@H]1/C=C/O[C@@]2(C)Oc3c(C)c(O)c4c(O)c(c(/C=N/N5CCN(C)CC5)c(O)c4c3C2=O)NC(=O)/C(C)=C\C=C\[C@H](C)[C@H](O)[C@@H](C)[C@@H](O)[C@@H](C)[C@H](OC(C)=O)[C@@H]1C | – | – | – | – | – | – | – | – | – | – | – | Activity (Bacillus subtilis [2]): Active; Activity (Bacillus subtilis [3]): Active; Activity (Bacillus subtilis [4]): Active; Activity (Bacillus subtilis [5]): Active; Activity (Bacillus subtilis [6]): Active |
| O=C(N[C@H](CO)[C@H](O)c1ccc([N+](=O)[O-])cc1)C(Cl)Cl | – | – | – | – | – | – | – | – | – | – | – | Activity (Bacillus subtilis [7]): Active; Activity (Bacillus subtilis [8]): Active; Activity (Bacillus subtilis [9]): Active; Activity (Bacillus subtilis [10]): Active; Activity (Bacillus subtilis [11]): Active |
| O=C(O)c1cn(C2CC2)c2cc(N3CCNCC3)c(F)cc2c1=O | – | – | – | – | – | – | – | – | – | – | – | Activity (Bacillus subtilis [12]): Active; Activity (Bacillus subtilis [13]): Active; Activity (Bacillus subtilis [14]): Active; Activity (Bacillus subtilis [15]): Active; Activity (Bacillus subtilis [16]): Active |
| CC(C)C[C@@H]1NC(=O)[C@@H]2CCCN2C(=O)[C@@H]2CCCN2C(=O)[C@@H](NC(=O)[C@@H]2CCC(=O)N2)CSSC[C@@H](C(=O)N2CCC[C@H]2C(N)=O)NC1=O ([pGlu]CPPLCP-NH2; disulfide 2-6) | inactive | inactive | inactive | inactive | inactive | inactive | inactive | inactive | inactive | inactive | inactive | – |
| CC[C@H](C)[C@H](NC(=O)[C@@H]1CCC(=O)N1)C(=O)N[C@@H](CC(C)C)C(=O)N[C@H]1CSSC[C@@H](C(=O)N/C=C/c2ccccc2)NC(=O)[C@H](Cc2ccccc2)NC(=O)[C@@H]2CCCN2C(=O)[C@@H]2CCCN2C1=O ([pGlu]ILCPPFC-X2; disulfide 4-8) | inactive | inactive | inactive | inactive | inactive | inactive | inactive | inactive | inactive | inactive | inactive | – |
| CC[C@H](C)[C@H](NC(=O)[C@@H]1CCC(=O)N1)C(=O)N[C@@H](CC(C)C)C(=O)N[C@H]1CSSC[C@@H](C(=O)N/C=C\c2ccccc2)NC(=O)[C@H](Cc2ccccc2)NC(=O)[C@@H]2CCCN2C(=O)[C@@H]2CCCN2C1=O ([pGlu]ILCPPFC-X4; disulfide 4-8) | – | inactive | – | – | inactive | inactive | inactive | – | – | inactive | – | – |
| CC[C@H](C)[C@H](N)C1=N[C@H](C(=O)N[C@@H](CC(C)C)C(=O)N[C@H](CCC(=O)O)C(=O)N[C@H](C(=O)N[C@H]2CCCCNC(=O)[C@H](CC(N)=O)NC(=O)[C@@H](CC(=O)O)NC(=O)[C@H](Cc3cnc[nH]3)NC(=O)[C@@H](Cc3ccccc3)NC(=O)[C@H]([C@@H](C)CC)NC(=O)[C@@H](CCCN)NC2=O)[C@@H](C)CC)CS1 ({Ileψ(thiazoline)Cys}-L[dE]IK[dOrn]I[dF]H[dD]N; lactam 4-C) | – | – | – | – | – | – | – | – | – | – | – | Activity (Bacillus subtilis [7]): Active; Activity (Bacillus subtilis [8]): Active; Activity (Bacillus subtilis [9]): Active; Activity (Bacillus subtilis [10]): Active; Activity (Bacillus subtilis [11]): Active |
